Source: ChEMBL document CHEMBL1142258, “Discovery of a series of aminopiperidines as novel iNOS inhibitors” (Bioorg Med Chem Lett, 2008)
pIC50: −log10 of the molar value.

Legend:
Nitric oxide synthase 3 = molecular target: T1, Nitric oxide synthase 3 (Homo sapiens, UniProt P29474); assay: Inhibition of human eNOS expressed in insect SF9 cells after 1 hr
T1 sequence (P29474 whole entry): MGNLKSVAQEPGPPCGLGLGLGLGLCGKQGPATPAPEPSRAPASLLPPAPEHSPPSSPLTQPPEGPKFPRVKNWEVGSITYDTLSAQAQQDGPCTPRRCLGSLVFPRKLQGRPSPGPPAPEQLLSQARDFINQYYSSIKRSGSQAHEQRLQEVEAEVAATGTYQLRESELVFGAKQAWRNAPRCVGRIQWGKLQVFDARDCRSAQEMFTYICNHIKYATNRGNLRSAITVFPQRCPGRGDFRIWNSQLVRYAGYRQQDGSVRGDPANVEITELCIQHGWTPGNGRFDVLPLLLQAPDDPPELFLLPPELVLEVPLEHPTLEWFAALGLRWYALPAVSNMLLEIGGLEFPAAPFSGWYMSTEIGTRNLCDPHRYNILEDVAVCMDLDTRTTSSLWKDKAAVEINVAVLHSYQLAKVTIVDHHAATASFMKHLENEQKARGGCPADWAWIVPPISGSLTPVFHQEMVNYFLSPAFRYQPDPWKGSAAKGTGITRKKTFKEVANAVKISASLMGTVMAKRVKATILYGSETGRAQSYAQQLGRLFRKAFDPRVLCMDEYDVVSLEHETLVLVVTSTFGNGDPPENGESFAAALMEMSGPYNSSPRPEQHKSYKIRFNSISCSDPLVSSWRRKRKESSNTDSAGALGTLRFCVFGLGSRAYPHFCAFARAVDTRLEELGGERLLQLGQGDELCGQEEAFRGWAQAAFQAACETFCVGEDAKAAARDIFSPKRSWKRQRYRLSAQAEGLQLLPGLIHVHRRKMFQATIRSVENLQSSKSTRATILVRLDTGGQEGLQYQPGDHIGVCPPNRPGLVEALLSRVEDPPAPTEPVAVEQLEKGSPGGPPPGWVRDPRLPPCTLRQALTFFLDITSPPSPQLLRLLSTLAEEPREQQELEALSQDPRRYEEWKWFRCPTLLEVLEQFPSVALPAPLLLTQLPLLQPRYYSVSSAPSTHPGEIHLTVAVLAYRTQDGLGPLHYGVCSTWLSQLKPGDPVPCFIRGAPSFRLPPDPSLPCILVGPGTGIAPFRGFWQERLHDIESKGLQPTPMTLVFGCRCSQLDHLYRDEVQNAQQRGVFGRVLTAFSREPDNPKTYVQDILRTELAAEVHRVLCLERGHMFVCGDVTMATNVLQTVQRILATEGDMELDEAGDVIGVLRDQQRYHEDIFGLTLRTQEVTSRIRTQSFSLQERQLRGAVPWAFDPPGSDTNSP
Summary of the method: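 Human recombinant eNOS from SF9 cells, tested at eight concentrations. Conditions: 10 nM [3H]arginine with NADP+/G6P/G6PDH, MgCl2, FAD, FMN, BH4, plus 25 nM calmodulin, 0.5 mM CaCl2 and 3.5 mM glutathione, in 50 mM Hepes for 1 h at 37 °C. Citrulline was resin-separated and counted, with AMT background. IC50 from one-site fit, geometric mean of ≥3 runs.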

[1] = molecular target: T2, Nitric oxide synthase, inducible (Homo sapiens, UniProt P35228); assay: Inhibition of cytokine-induced iNOS activity in human DLD1 cells after 24 hrs; format: cell-based, DLD-1
T2 sequence (P35228 whole entry): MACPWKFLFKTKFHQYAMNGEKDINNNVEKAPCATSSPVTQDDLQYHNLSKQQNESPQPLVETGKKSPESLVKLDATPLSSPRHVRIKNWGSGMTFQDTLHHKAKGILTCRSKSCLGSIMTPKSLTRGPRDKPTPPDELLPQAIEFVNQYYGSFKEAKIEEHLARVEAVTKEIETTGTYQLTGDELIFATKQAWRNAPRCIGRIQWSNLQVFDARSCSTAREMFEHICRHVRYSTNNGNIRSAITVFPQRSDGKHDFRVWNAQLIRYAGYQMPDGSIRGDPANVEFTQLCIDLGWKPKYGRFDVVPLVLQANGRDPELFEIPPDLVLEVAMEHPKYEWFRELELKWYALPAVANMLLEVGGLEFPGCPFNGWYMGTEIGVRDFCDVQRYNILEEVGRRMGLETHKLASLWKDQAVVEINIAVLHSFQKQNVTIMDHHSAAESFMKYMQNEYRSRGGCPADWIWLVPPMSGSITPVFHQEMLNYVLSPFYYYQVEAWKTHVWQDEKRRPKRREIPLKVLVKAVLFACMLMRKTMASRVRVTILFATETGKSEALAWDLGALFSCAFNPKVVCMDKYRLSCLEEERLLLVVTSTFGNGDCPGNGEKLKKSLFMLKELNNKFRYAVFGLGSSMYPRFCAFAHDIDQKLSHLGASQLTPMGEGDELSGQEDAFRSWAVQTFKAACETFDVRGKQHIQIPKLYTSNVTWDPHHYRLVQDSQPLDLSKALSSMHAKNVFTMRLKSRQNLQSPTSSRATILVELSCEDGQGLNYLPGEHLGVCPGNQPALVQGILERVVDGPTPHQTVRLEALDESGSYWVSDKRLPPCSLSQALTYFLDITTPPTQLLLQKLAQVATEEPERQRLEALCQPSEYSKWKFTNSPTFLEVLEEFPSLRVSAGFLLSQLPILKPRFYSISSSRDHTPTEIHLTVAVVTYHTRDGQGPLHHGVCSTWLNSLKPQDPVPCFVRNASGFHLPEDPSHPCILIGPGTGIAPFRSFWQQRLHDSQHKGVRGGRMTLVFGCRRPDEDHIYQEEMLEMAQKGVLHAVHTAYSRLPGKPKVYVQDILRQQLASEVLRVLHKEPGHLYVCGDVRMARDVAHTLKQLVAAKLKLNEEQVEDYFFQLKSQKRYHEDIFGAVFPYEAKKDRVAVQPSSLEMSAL
Summary of the method: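 DLD-1 cells were seeded 3 days ahead, then given fresh medium with 20 ng/mL IFNγ, 4 ng/mL TNFα, 2 ng/mL IL1β and 1 mM L-arginine. Compound titrations in 50 mM Hepes pH 7.4 were added at eight concentrations for 24 h at 37 °C, 5% CO2. Nitrite was read with Griess reagent at 540 nm.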

Homo sapiens = species: Homo sapiens; assay: Selectivity for human eNOS to human iNOS
Summary of the method: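 Ratio of eNOS IC50 to iNOS IC50, both from [3H]arginine→[3H]citrulline conversion. iNOS was endogenous to DLD-1 cells; eNOS was human recombinant expressed in SF9 cells. Each used 10 nM [3H]arginine with NADP+/G6P/FAD/FMN/BH4 cofactors in 50 mM Hepes for 1 h at 37 °C. The eNOS reaction also had calmodulin, CaCl2 and glutathione. Citrulline was separated by cation exchange and counted. IC50s came from eight concentrations, as geometric means of ≥3 runs.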

Nitric oxide synthase 1 = Nitric oxide synthase 1 (Homo sapiens, UniProt P29475); assay: Inhibition of human nNOS expressed in insect SF9 cells after 1 hr
Nitric oxide synthase 1, sequence (P29475 whole entry): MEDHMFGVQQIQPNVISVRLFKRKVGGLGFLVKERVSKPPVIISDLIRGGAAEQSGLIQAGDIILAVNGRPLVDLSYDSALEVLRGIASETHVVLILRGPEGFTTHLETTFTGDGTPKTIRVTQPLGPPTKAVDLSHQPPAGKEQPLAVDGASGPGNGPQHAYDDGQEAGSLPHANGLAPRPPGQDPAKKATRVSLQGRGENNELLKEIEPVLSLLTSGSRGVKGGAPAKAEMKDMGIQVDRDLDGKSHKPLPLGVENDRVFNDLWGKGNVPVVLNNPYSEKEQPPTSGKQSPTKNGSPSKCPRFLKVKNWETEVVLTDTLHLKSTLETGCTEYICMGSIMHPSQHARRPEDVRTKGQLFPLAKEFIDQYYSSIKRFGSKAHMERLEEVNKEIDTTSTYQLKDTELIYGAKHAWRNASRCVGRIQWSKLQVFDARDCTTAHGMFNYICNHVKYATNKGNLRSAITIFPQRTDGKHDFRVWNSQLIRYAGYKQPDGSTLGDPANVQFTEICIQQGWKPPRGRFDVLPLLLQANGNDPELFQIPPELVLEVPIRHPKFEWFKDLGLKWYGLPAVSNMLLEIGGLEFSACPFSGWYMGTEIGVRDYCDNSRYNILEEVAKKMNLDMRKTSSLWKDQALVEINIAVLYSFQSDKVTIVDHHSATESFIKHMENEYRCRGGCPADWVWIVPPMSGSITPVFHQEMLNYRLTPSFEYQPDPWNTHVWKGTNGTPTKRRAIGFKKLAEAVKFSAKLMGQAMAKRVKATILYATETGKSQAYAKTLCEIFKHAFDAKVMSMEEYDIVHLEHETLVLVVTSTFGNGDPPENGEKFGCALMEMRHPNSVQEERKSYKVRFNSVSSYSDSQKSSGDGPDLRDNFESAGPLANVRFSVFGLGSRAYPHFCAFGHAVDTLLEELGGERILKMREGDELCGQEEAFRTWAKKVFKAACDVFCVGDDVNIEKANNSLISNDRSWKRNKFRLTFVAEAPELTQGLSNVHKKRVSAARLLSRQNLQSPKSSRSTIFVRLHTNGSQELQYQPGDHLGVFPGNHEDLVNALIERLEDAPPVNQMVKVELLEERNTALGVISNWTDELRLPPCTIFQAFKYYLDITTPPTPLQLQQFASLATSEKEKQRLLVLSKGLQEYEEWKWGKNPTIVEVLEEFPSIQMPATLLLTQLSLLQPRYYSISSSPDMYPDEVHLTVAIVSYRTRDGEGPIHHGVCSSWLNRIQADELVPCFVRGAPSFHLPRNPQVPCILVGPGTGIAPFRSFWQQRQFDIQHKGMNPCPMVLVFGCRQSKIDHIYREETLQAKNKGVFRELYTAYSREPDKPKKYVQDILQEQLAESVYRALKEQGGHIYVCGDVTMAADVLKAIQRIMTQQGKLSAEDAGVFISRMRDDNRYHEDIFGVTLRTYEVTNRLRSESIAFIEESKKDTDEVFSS

[2] = molecular target: T2, Nitric oxide synthase, inducible; assay: Inhibition of human iNOS expressed in human DLD1 cells after 1 hr; format: cell-based, DLD-1
Summary of the method: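 Human iNOS endogenously expressed in DLD-1 cells, eight compound concentrations. Incubated 1 h at 37 °C in 50 mM Hepes with 10 nM [3H]arginine, [14C]citrulline internal standard, β-NADP+, G6P, MgCl2, G6P dehydrogenase, FAD, FMN and BH4. [3H]citrulline was separated on cation-exchange resin and counted; AMT defined background.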

[3] = molecular target: T2, Nitric oxide synthase, inducible; assay: Inhibition of cytokine-induced iNOS activity in human DLD1 cells at 10 uM after 24 hrs; format: cell-based; conditions: DLD-1
[4] = molecular target: T3, Nitric oxide synthase 3 (Homo sapiens) (UniProt P29474); assay: Inhibition of human eNOS expressed in insect SF9 cells at 10 uM after 1 hr
T3 sequence (whole entry): T1 sequence (P29474 whole entry)

Structure (SMILES) | pIC50 (Nitric oxide synthase 3) | pIC50 [1] | Ratio IC50 (Homo sapiens) | pIC50 (Nitric oxide synthase 1) | pIC50 [2] | inhibition [3] [%] | inhibition [4] [%]
CCN(Cc1cc(Cl)ccc1C#N)C1CCNCC1 | 6.00 | 6.24 | 10 | 6.44 | 7.00 | – | –
CN(Cc1cc(Cl)ccc1C#N)C1CCN(CCc2ccccc2)CC1 | 6.66 | 5.48 | 1 | 6.82 | 6.52 | – | –
CN1CCC(N(C)Cc2cc(Cl)ccc2[N+](=O)[O-])CC1 | 6.74 | 5.96 | 2 | 7.10 | 7.05 | – | –
CC(C)N(Cc1cc(Cl)ccc1C#N)C1CCNCC1 | 6.24 | 6.42 | 18 | 6.72 | 7.49 | – | –
CN(Cc1cc(Cl)ccc1C#N)C1CCCNCC1 (stereo not given) | 5.36 | – | 7 | 5.92 | 6.18 | 31 | –
CC(C)CN(Cc1cc(Cl)ccc1C#N)C1CCNCC1 | – | 6.24 | > 25 | 5.72 | 6.41 | – | 20
N#Cc1ccc(Cl)cc1CN(CC1CC1)C1CCNCC1 | 5.68 | 5.85 | 13 | 6.13 | 6.80 | – | –
CCCCN(Cc1cc(Cl)ccc1C#N)C1CCNCC1 | – | 5.30 | – | – | 6.24 | – | –
CC(C)CN(Cc1cc(Cl)ccc1C#N)[C@@H]1CCCNC1 | – | 5.82 | > 25 | 5.92 | 6.59 | – | 23
CN(Cc1cc(Cl)ccc1C#N)C1CCN(CC2CC2)CC1 | 6.07 | 5.46 | 3 | 6.28 | 6.60 | – | –
CCCN1CCC(N(C)Cc2cc(Cl)ccc2C#N)CC1 | 5.96 | 5.36 | 2 | 6.09 | 6.17 | – | –
COc1ccc(C#N)c(CN(C)C2CCN(C)CC2)c1 | – | – | – | – | 5.29 | < 15 | –
CC(C)CN1CCC(N(C)Cc2cc(Cl)ccc2C#N)CC1 | 6.27 | 5.49 | 1 | 6.22 | 6.40 | – | –
CN(Cc1cc(Cl)ccc1C#N)C1CCCNC1 (stereo not given) | 6.01 | 5.36 | 5 | 6.72 | 6.74 | – | –
CCCCN1CCC(N(C)Cc2cc(Cl)ccc2C#N)CC1 | 6.17 | 5.42 | 2 | 6.38 | 6.47 | – | –
N#Cc1ccc(C(=O)N2CCC3(CC2)N=C(N)c2c(F)ccc(F)c2N3)cn1 | – | – | – | – | – | – | < 15
CCN1CCC(N(C)Cc2cc(Cl)ccc2C#N)CC1 | 6.35 | 5.35 | 1 | 6.43 | 6.43 | – | –
CC(C)CN(Cc1cc(Cl)ccc1C#N)[C@H]1CCCNC1 | – | 6.24 | > 25 | 5.28 | 6.48 | – | 0
CN1CCC(N(C)Cc2cc(Cl)ccc2Br)CC1 | 6.09 | – | 2 | 6.23 | 6.38 | 51 | –
CN1CCC(N(C)Cc2cc(Cl)ccc2C(F)(F)F)CC1 | 5.85 | – | 2 | 6.11 | 6.15 | 48 | –
CCCN(Cc1cc(Cl)ccc1C#N)C1CCNCC1 | 5.77 | 6.55 | 13 | 6.85 | 6.89 | – | –
CN1CCC(N(C)Cc2cc(Br)ccc2C#N)CC1 | 6.09 | 5.43 | 4 | 6.28 | 6.68 | – | –
CC(C)CN(Cc1cc(Cl)ccc1C#N)C1CCCNC1 (stereo not given) | – | 5.92 | > 15 | 5.60 | 6.54 | – | 15
CN(Cc1cc(Cl)ccc1C#N)C1CCNCC1 | 5.96 | 5.23 | 3 | 6.46 | 6.48 | – | –
CN(Cc1cc(Cl)ccc1C#N)C1CCN(Cc2ccccc2)CC1 | 5.37 | 5.46 | 16 | 5.74 | 6.57 | – | –
CC(=N)NCCCC[C@H](N)C(=O)O [L-NIL] | 5.60 | 4.51 | 9 | 5.22 | 6.55 | – | –
CN1CCC(N(C)Cc2cc(Cl)ccc2C#N)CC1 | 6.11 | 5.43 | 3 | 6.27 | 6.54 | – | –
CC(C)CN(Cc1cc(Cl)ccc1C#N)[C@H]1CCCN(C)C1 | – | 6.49 | > 50 | 5.19 | 6.14 | – | 0
CC(C)CN(Cc1cc(Cl)ccc1C#N)[C@@H]1CCCN(C)C1 | – | 6.18 | > 15 | 5.31 | 6.33 | – | 0
